ChEMBL document CHEMBL1150855, “Five new prenylated stilbenes from the root bark of Lonchocarpus chiricanus” (2001)
Values after ≈ are worked out from the molar mass of the structure shown. Active and inactive are the calls of the source. The rule behind the calls is not given here.

How the values were obtained:
Aedes aegypti = test: Larvicidal activity against Aedes aegypti larvae assessed as minimum concentration required to kill all larvae after 24 hrs by dilution test; assay type: functional
Method in brief: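 Roughly 10 A. aegypti larvae per tube in tap water. Compound added from geometric dilutions of a 1 mg/100 µL DMSO stock, with the volume made up to 10 mL, for final 50 to 1 ppm. Tubes kept in darkness at 26-28 °C for 24 h, then lethality scored under lab light. Value is the minimal concentration (ppm) killing all larvae.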

Cladosporium cucumerinum [1] = test: Antifungal activity against Cladosporium cucumerinum at 100 ug after 2 to 3 days by bioautographic TLC assay; assay type: functional, organism-based
Method in brief: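 Compounds in dichloromethane (1 mg/mL stock) were geometrically diluted across 1 to 0.015 mg/mL, and 10 µL of each dilution was applied to silica gel TLC plates. Plates were covered with C. cucumerinum in nutritive medium and incubated 2-3 days in moist boxes. The read-out was the minimal amount (µg) giving a clear inhibition zone on a dark gray background, up to 100 µg. Nystatin in MeOH served as the reference.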

Cladosporium cucumerinum [2] = test: Antifungal activity against Cladosporium cucumerinum assessed as minimum concentration required to inhibit fungal growth after 2 to 3 days by bioautographic TLC assay; assay type: functional
Method in brief: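 Stocks at 1 mg/mL in dichloromethane (nystatin in MeOH), geometrically diluted over 1 to 0.015 mg/mL. 10 µL of each dilution applied to silica gel TLC plates. Plates then covered with C. cucumerinum in nutritive medium and held 2-3 days in a moist atmosphere. Clear zones read against a dark grey background. Value is the minimal amount (µg) inhibiting growth; nystatin reference.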

Cladosporium cucumerinum [3] = test: Antifungal activity against Cladosporium cucumerinum after 24 hrs by agar-dilution assay; assay type: functional
Method in brief: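 Test solutions made by geometric dilution in DMSO from a 3 mg/mL DMSO stock, added to Sabouraud agar in wells at a final 60 to 3 µg/mL. C. cucumerinum suspended in distilled water and spread over the agar. Plates sealed hermetically, 30 °C for 24 h. Value is the MIC (µg/mL). Compound-free growth controls; duplicates; nystatin reference at 10 to 0.1 µg/mL.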

Compound	Activity (Aedes aegypti) [ppm]	Activity (Cladosporium cucumerinum [1])	Activity (Cladosporium cucumerinum [2]) [µg]	MIC (Cladosporium cucumerinum [3]) [µg/mL]
COc1c(CC=C(C)C)c(O)cc(/C=C/c2ccccc2)c1CC=C(C)C [CHIRICANINE C]	>50	inactive		
CC(C)=CCc1c(O)cc(O)c(CC=C(C)C)c1/C=C/c1ccccc1 [LONGISTYLINE D]	6	inactive		
CC(C)=CCc1c(O)cc(/C=C/c2ccccc2)cc1O [CHIRICANINE A]	6		5	30 (≈ 107 µM)
COc1cc(/C=C/c2ccccc2)cc(OC)c1 [3,5-O-DIMETHYLPINOSYLVIN]	3	inactive		
NYSTATIN			0.2	1
CC1(C)Oc2cc(/C=C/c3ccccc3)cc(O)c2C[C@@H]1O [CHIRICANINE B]	>50	inactive		
CC(C)=CCc1c(O)cc2c(c1/C=C/c1ccccc1)CC(O)C(C)(C)O2 (stereo unspecified) [CHIRICANINE D]	>50	inactive		
C=C(C)[C@H]1Cc2c(ccc3c2O[C@@H]2COc4cc(OC)c(OC)cc4[C@@H]2C3=O)O1 [ROTENONE]	3			
